# Screening results as filed in PubChem BioAssay.
# HCV NS3 hel inh = HCV NS3 helicase inhibition; NS3 helicase DNA unwinding, Cy5 molecular beacon fluorescence; inhibition, % at 10.9 µM; hit rate 0.56% among 290,000; AID 1800;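 active = inhibition above the mean of all tested compounds plus 3 SD, set per campaign, cut at about 35% in these data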;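 also: 0% = DMSO wells and 100% = thioflavine S control wells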
#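 Control set: DMSO versus 110 µM thioflavine S; Material: NS3 helicase fragment of HCV; Measured by: Cy5 fluorescence at 0 and 60 min, beacon hairpin quenching; Read-out basis: percent inhibition from t60/t0 fluorescence ratio; Times: reaction time 60 min, 25 °C; Repeats: single replicate; Compound dosing: single dose, 10.9 µM nominal final, DMSO 0.8% final.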
# DNA FID counter = displaces DNA intercalator in HCV helicase counter-screen. DNA fluorescent intercalator displacement, fluorescence. inhibition, % at 7.9 µM. hit rate 0.17% among 290,000. AID 1845; in the data active = inhibition above about 37%;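 also: 0% = vehicle and 100% = reference compound; higher means more ethidium bromide displaced from hairpin DNA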
# MEKK3 PB1 HTS = modulators (inhibitors or enhancers) of MEK5 binding to human MEKK3 PB1 domain; Q99759; bead-based flow cytometry, Alexa488-MEK5 binding to MEKK3; actives lie on both sides; 0 = blocked by unlabeled MEK5, 100 = vehicle; binding response (% of control), % at 10 µM; hit rate 1.4% among 290,000;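 active = binding response more than 3 SD above or below the average of its plate-row segment, actives on both sides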;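 also: Alexa488 bead fluorescence after subtracting the streptavidin-only scavenger bead signal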
# Target sequence (Q99759 whole entry, looked up, the tested form may be a part): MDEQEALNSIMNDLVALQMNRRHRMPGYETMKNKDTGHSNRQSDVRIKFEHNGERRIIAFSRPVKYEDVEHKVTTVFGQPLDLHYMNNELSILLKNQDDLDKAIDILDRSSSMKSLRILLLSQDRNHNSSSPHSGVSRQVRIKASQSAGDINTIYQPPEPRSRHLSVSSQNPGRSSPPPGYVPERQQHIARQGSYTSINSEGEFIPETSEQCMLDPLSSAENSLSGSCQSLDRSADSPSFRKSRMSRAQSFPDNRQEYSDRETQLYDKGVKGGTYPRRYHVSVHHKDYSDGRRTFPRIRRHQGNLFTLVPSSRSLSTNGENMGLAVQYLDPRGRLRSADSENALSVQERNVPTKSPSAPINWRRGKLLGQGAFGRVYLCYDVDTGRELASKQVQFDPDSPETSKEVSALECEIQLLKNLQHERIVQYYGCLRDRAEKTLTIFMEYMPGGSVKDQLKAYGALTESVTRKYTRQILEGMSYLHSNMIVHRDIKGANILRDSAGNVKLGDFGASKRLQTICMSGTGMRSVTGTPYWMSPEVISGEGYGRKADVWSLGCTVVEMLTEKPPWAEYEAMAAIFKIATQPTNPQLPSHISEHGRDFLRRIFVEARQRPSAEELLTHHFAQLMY
# MEKK2 mut-MEK5 = signal of MEK5 binding to mutant human MEKK2 PB1 domain | hit rate 0.35% among 290,000 | percent response, % at 10 µM | bead flow cytometry, Alexa488-MEK5 binding to MEKK2 mutant | AID 1530; in the data active = percent response above about 24%, passing the limit was not always enough
# MEKK2wt PB1 HTS = raises or lowers MEK5 binding to wildtype human MEKK2 PB1 domain; hit rate 1.1% among 290,000; binding response (% of control), % at 10 µM; Q9Y2U5; bead flow cytometry, Alexa488-MEK5 binding to MEKK2 WT; actives lie on both sides; in the data active = binding response below about 67% or above about 130%
# T cruzi inh = blocks replication of Trypanosoma cruzi; T. cruzi beta-gal in NIH3T3, luminescence, 90 h; inhibition, % (no concentration beside the values); hit rate 1.4% among 300,000; AID 1885;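 active = mean inhibition across valid replicates above about 55%, limit read from the data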;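 also: signal also drops with host cell toxicity which is not excluded here; 0% = plate median of DMSO wells and 100% = zero luminescence signal; higher percent means less beta-gal luminescence so fewer parasites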
#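 System: Mouse NIH/3T3 fibroblasts infected with β-gal-expressing T. cruzi Tulahuen C4 | Quantity: NIH/3T3 cells, 5,000 per well | Reagent: 5000 reporter trypomastigotes per well | Dosing: Compound pinned at 50 nL/well, DMSO | Schedule: 3 h host attachment, then at least 90 h co-culture | Detection: GalScreen luminescence, 60 min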
# An asterisk follows results filed as active; . = no result given; [ ] = remark or other dose. This is a sample that favours compounds with a hit; in the whole collection about 4.1% have one here.
SMILES,HCV NS3 hel inh,DNA FID counter,MEKK3 PB1 HTS,MEKK2 mut-MEK5,MEKK2wt PB1 HTS,T cruzi inh
CCn1nc(C)c(CN2CCC(C(=O)Nc3cccc(-c4cccc(Cl)c4)c3)CC2)c1C,-22,30,100,12,146*,-8
Cc1cccc(Cn2c(=O)c3c(nc4n3CCN4Cc3ccco3)n(C)c2=O)c1,0,-22,2.0*[inhibitor],-16,2.0*[inhibitor],-8
CCOC(=O)c1cnc(SC)nc1Oc1cccc(NS(=O)(=O)c2ccccc2)c1,-7,-1,109,4,110,56*
O=C(Nc1ccc(Cl)c(Cl)c1)Nc1nnc(CSc2ccccc2)s1,1,0,99,-1,95,3
Cc1cc(C)nc(-n2nc(C)c3c(C(F)(F)F)cc(=O)[nH]c32)n1,-5,-4,108,9,113,2
Cc1nn(-c2ccccc2)c(N2CCCC2)c1/C=N/NC(=O)c1cc(-c2ccccc2)nc2ccccc12,-9,-6,90,3,93,63*
Cc1ccc2c(c1)C1CN(C)CCC1N2C(=O)c1ccc(Cl)c(S(=O)(=O)N2CCOCC2)c1 (configuration not stated),1,21,100,-3,95,60*
COc1cccc(NS(=O)(=O)c2ccc(C)c(C(=O)N3CCCCC3)c2)c1,-7,-42,101,-2,99,5
O=c1c2cc3c(=O)n(-c4ccccc4O)c(=O)c3cc2c(=O)n1-c1ccccc1O,13,9,107,3,104,-16
O=C(O)CN1C(=O)/C(=C/c2ccccc2Cl)Oc2ccccc21,26,-15,104,7,109,-16
CCN(CC)CCCN(C(=O)c1ccco1)c1nc(-c2ccc(C)cc2)cs1,-41,21,105,-1,135,33
O=S(=O)(/C=C/c1ccccc1)N1CCN(Cc2ccc3c(c2)OCO3)CC1,-30,-8,108,-3,106,3
CCCC[n+]1c2ccccc2cc2ccccc21,-10,38*,94,-5,96,68*
CC1CCN(S(=O)(=O)c2ccc(NC(=O)CN3CCN(C)CC3)cc2)CC1,-10,6,98,3,107,59*
CCCCCC(=O)Nc1cccc(C2=NOC3(C2)C[C@@H](C(N)=O)N(C(=O)C2(C)CC2)C3)c1 (some centres not stated),.,.,90,2,93,-2
CCC(=O)OCC(=O)N=c1sccn1Cc1ccccc1Cl,-1,-33,105,12,107,-1
CCOc1ccc(-c2cc(CCCC(=O)NCCc3ccccc3)no2)cc1,-2,-13,98,0,99,12
Cc1ccsc1/C=C(\CC(=O)O)c1nc2ccccc2o1,8,-40,103,8,110,2
Cn1c(-c2c(N)n(C3CCCC3)c3nc4ccccc4nc23)nc2ccccc21,4,-2,99,0,106,73*
COc1c(C)cc(Br)cc1C(=O)Nc1ccc(Cc2ccncc2)cc1,-18,-16,87,-8,90,61*
Cc1c(C)n(C)c2ccc(C(=O)NCCCN3CCN(c4ccc(F)cc4)CC3)cc12,-35,22,98,7,134*,14
COc1ccc(N(C(=O)CCl)C(C(=O)NCCc2ccccc2)c2cccs2)cc1Cl (configuration not stated),3,-22,103,-1,98,63*
COc1cccc(-n2c(SCC(=O)Nc3sc4c(c3C(N)=O)CCC4)nc3ccccc3c2=O)c1,4,-3,98,-1,91,59*
COC(=O)C1=CN(c2cc(C)cc(C)c2)C=C(C(=O)OC)C1c1cccc(F)c1,-5,-16,103,2,99,55*
CNc1ccccc1C(C)(C)c1cc(-c2cccc([N+](=O)[O-])c2)no1,-3,0,100,-3,93,26
SMILES,HCV NS3 hel inh,DNA FID counter,MEKK3 PB1 HTS,MEKK2 mut-MEK5,MEKK2wt PB1 HTS,T cruzi inh
COC(=O)c1c(C)nc(C)c(C(=O)OC)c1-c1cccs1,5,-7,87,64*,93,-19
O=S(=O)(NCc1ccccc1Cl)c1cccs1,-1,0,102,2,106,2
COC(=O)c1ccc(CN2C(=O)C(C)N(C(=O)c3c(F)cccc3F)c3ccccc32)cc1 (configuration not stated),-26,-39,93,-4,95,-2
Clc1ccc(-c2ccn[nH]2)cc1,-6,-1,95,4,99,-16
CC(=O)Nc1ccc(OS(=O)(=O)c2ccc([N+](=O)[O-])cc2)cc1,1,16,105,-11,100,71*
CC(=O)Nc1ccc(Oc2cncc(Cl)c2)nc1,7,-4,102,2,100,-12
Cc1ccn2cc(-c3ccc(Br)cc3)nc2c1,-2,-1,95,-4,97,4
COc1ccc(CCNC(=O)c2cc3c(=O)n4ccccc4nc3n(CCN3CCOCC3)c2=N)cc1,0,-7,96,-1,95,7
Cc1ccc(C)c2nc3sc(C(=O)N4CCCc5ccccc54)c(N)c3cc12,21,-10,.,.,.,66*
COc1ccc(OC)c(C(=O)N2CCC(n3nccc3NC(=O)CC(C)C)CC2)c1,15,-21,97,-2,97,17
O=c1cc(CCl)nc2sc3ccccc3n12,4,0,94,-3,93,61*
CCc1nnc(NC(=O)CSc2ccc(-c3cccs3)nn2)s1,3,-20,90,-11,83,-18
O=C(CCl)N=c1sccn1Cc1ccc(Cl)cc1Cl,-7,-8,65,-15,59,99*
COc1cccc(C(=O)Oc2c(Br)cc(Br)cc2/C=N/NC(=O)c2cc(C)[nH]n2)c1,0,3,101,-2,92,61*
CC1CCCCN1S(=O)(=O)Cc1ccccc1Cl (configuration not stated),1,-6,102,4,108,-1
COc1ccc(C)cc1S(=O)(=O)N(CC(=O)Nc1cccc([N+](=O)[O-])c1)c1ccccc1,0,4,101,9,99,12
CN1CCN(c2ccc(Nc3ccnc4cc(Cl)ccc34)cc2)CC1,24,83*,107,3,137,60*
CCC1C(c2ccccc2)N(C)C(c2ccccc2)CC1(O)c1ccccc1 (configuration not stated),-19,21,102,-6,103,60*
CCCCn1c(N)c(N(CC(C)C)C(=O)c2cccs2)c(=O)[nH]c1=O,.,.,.,.,.,-6
CC1CCN(S(=O)(=O)c2ccc(NC(=O)CN3CCCCCC3)cc2)CC1,-7,11,107,4,119,-17
CCOC(=O)c1sc2nc(C(C)C)c3c(c2c1N)CC(C)(C)OC3,2,-1,101,6,104,7
COc1cc(C(=O)OC(C)CN2CCCCC2)cc(OC)c1OC (configuration not stated),0,1,99,-2,102,-10
CCC(C)Nc1nc(-c2c[nH]c3ccccc23)cs1 (configuration not stated),-48,8,78*[inhibitor],8,-19*,5
Cc1ccc(CNC(=O)c2ccc3c(=O)c(O)c(-c4ccc(C)cc4)[nH]c3c2)cc1,.,.,107,2,95,60*
